Reference: ChEMBL document CHEMBL1151458, “Comparative analysis of the bactericidal activities of amphibian peptide analogues against multidrug-resistant nosocomial bacterial strains” (2008)
Active and inactive are the calls of the source. The calls are words filed in the database; no cut-off is given here.

system: Staphylococcus aureus; test: Antimicrobial activity against Staphylococcus aureus isolate 1 with AMC-AMP-CIP-ERY-GEN-OXA-RIF resistance phenotype at twofold the bactericidal concentration within 30 mins; type: functional, organism-based
Procedure, shortened: (§1)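 Time-kill in 10 mM sodium phosphate buffer, pH 7.4: 1 × 10^7 CFU/ml mid-log clinical isolate (10 μl) exposed at 37°C to peptide at the 1.5-h bactericidal concentration or twofold that, in 100 μl. Samples taken from 2 min onward, plated on tryptone soy agar, CFU counted after 24 h at 37°C. Killing taken as ≥3 log10 CFU/ml drop.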

With “H-IIGPVLGLVGSALGGLLKKI-NH2 [BOMBININ H2]” the Activity was “inactive”.
H-LLPIVGNLLKSLL-NH2 was tested, and the Activity was “Active”.

system: Acinetobacter baumannii; test: Antimicrobial activity against Acinetobacter baumannii isolate 3 with AMP-AMC-CFZ-CIP-IPM-SXT-TET-TOB resistance phenotype assessed as time to kill at bactericidal concentration; type: functional; procedure, shortened: as §1

With “H-IIGPVLGLVGSALGGLLKKI-NH2 [BOMBININ H2]” the Time was 2 min.

H-LLPIVGNLLKSLL-NH2 was tested, and the Time was “>=30 min”.

system: Enterococcus faecium; test: Bactericidal activity against Enterococcus faecium isolate 6 with AMP-AMC-CLI-CRO-CTX-CIP-ERY-GEN-KAN-LVX-SXT-VAN resistance phenotype assessed as concentration required for >= 3 log10 CFU/ml reduction in viable bacteria in sodium phosphate buffer at pH 7.4 after 1.5 hrs by liquid microdilution assay; type: functional
Procedure, shortened: (§2)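 Clinical multidrug-resistant isolates grown to mid-log in tryptone soy broth and stored frozen. Exponential cells resuspended in 10 mM sodium phosphate buffer, pH 7.4, at 1 × 10^7 CFU/ml; 10 μl incubated with graded peptide concentrations in 100 μl at 37°C for 1.5 h. Plated on tryptone soy agar, CFU read after 24 h at 37°C. Peptide stocks in 20% ethanol.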

In order of falling Activity:
1. H-LLPIVGNLLKSLL-NH2  12 µM
2. H-IIGPVLGLVGSALGGLLKKI-NH2 [BOMBININ H2]  4 µM

system: Pseudomonas aeruginosa; test: Bactericidal activity against Pseudomonas aeruginosa isolate 1 with AMP-CFZ-CIP-CTX-CXM-GEN-LVX-SXT-TET resistance phenotype assessed as concentration required for >= 3 log10 CFU/ml reduction in viable bacteria in 20% heat-inactivated human serum after 1.5 hrs by liquid microdilution assay; type: functional
Procedure, shortened: (§3)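 The buffer microdilution kill assay (1 × 10^7 CFU/ml mid-log cells, 10 μl in 100 μl, 37°C, 1.5 h, CFU on tryptone soy agar after 24 h) with serum added to 20% or 40% final. Serum was pooled from five healthy donors, clotted at room temperature, spun at 300 × g and heat-inactivated at 56°C for 30 min.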

In order of falling Activity:
1. H-LLPIVGNLLKSLL-NH2  192 µM
2. H-IIGPVLGLVGSALGGLLKKI-NH2 [BOMBININ H2]  128 µM

system: Stenotrophomonas maltophilia; test: Bactericidal activity against Stenotrophomonas maltophilia isolate 1 with AMK-CIP-CTX-IPM-MEM-SAM-TZP resistance phenotype assessed as concentration required for >= 3 log10 CFU/ml reduction in viable bacteria in sodium phosphate buffer at pH 7.4 after 1.5 hrs by liquid microdilution assay; type: functional; procedure, shortened: as §2

In order of falling Activity:
1. H-LLPIVGNLLKSLL-NH2  24 µM
2. H-IIGPVLGLVGSALGGLLKKI-NH2 [BOMBININ H2]  4 µM

system: Staphylococcus aureus; test: Bactericidal activity against Staphylococcus aureus isolate 3 with AMC-AMP-CIP-ERY-GEN-LVX-OXA resistance phenotype assessed as concentration required for >= 3 log10 CFU/ml reduction in viable bacteria in sodium phosphate buffer at pH 7.4 after 1.5 hrs by liquid microdilution assay; type: functional; procedure, shortened: as §2

In order of falling Activity:
1. H-LLPIVGNLLKSLL-NH2  12 µM
2. H-IIGPVLGLVGSALGGLLKKI-NH2 [BOMBININ H2]  8 µM

system: Acinetobacter baumannii; test: Bactericidal activity against Acinetobacter baumannii isolate 1 with AMP-AMC-CFZ-CIP-IPM-LVX-PIP-SXT-TET resistance phenotype assessed as concentration required for >= 3 log10 CFU/ml reduction in viable bacteria in sodium phosphate buffer at pH 7.4 after 1.5 hrs by liquid microdilution assay; type: functional; procedure, shortened: as §2

In order of falling Activity:
1. H-LLPIVGNLLKSLL-NH2  24 µM
2. H-IIGPVLGLVGSALGGLLKKI-NH2 [BOMBININ H2]  8 µM

system: Acinetobacter baumannii; test: Bactericidal activity against Acinetobacter baumannii isolate 3 with AMP-AMC-CFZ-CIP-IPM-SXT-TET-TOB resistance phenotype assessed as concentration required for >= 3 log10 CFU/ml reduction in viable bacteria in 20% heat-inactivated human serum after 1.5 hrs by liquid microdilution assay; type: functional; procedure, shortened: as §3

In order of falling Activity:
1. H-LLPIVGNLLKSLL-NH2  192 µM
2. H-IIGPVLGLVGSALGGLLKKI-NH2 [BOMBININ H2]  128 µM

system: Pseudomonas aeruginosa; test: Bactericidal activity against Pseudomonas aeruginosa isolate 2 with AMP-CFZ-CIP-CTX-CXM-GEN-LVX-IPM-MEM-SXT-TET resistance phenotype assessed as concentration required for >= 3 log10 CFU/ml reduction in viable bacteria in sodium phosphate buffer at pH 7.4 after 1.5 hrs by liquid microdilution assay; type: functional; procedure, shortened: as §2

In order of falling Activity:
1. H-LLPIVGNLLKSLL-NH2  48 µM
2. H-IIGPVLGLVGSALGGLLKKI-NH2 [BOMBININ H2]  16 µM

system: Enterococcus faecium; test: Bactericidal activity against Enterococcus faecium isolate 3 with AMP-CIP-CTX-ERY-GEN-LVX-SXT-TEC-VAN resistance phenotype assessed as concentration required for >= 3 log10 CFU/ml reduction in viable bacteria in 20% heat-inactivated human serum after 1.5 hrs by liquid microdilution assay; type: functional; procedure, shortened: as §3

In order of falling Activity:
1. H-IIGPVLGLVGSALGGLLKKI-NH2 [BOMBININ H2]  64 µM
2. H-LLPIVGNLLKSLL-NH2  48 µM

system: Pseudomonas aeruginosa; test: Antimicrobial activity against Pseudomonas aeruginosa isolate 1 with AMP-CFZ-CIP-CTX-CXM-GEN-LVX-SXT-TET resistance phenotype at bactericidal concentration after 30 mins by time kill assay; type: functional, organism-based; procedure, shortened: as §1

With “H-IIGPVLGLVGSALGGLLKKI-NH2 [BOMBININ H2]” the Activity was “inactive”.
In the case of H-LLPIVGNLLKSLL-NH2, the Activity is reported as “inactive”.

system: Staphylococcus aureus; test: Bactericidal activity against Staphylococcus aureus isolate 1 with AMC-AMP-CIP-ERY-GEN-OXA-RIF resistance phenotype assessed as concentration required for >= 3 log10 CFU/ml reduction in viable bacteria in sodium phosphate buffer at pH 7.4 after 1.5 hrs by liquid microdilution assay; type: functional; procedure, shortened: as §2

In order of rising Activity:
1. H-IIGPVLGLVGSALGGLLKKI-NH2 [BOMBININ H2]  16 µM
2. H-LLPIVGNLLKSLL-NH2  48 µM

system: Staphylococcus aureus; test: Bactericidal activity against Staphylococcus aureus isolate 2 with AMC-AMP-CIP-ERY-GEN-LVX-OXA-RIF-TET resistance phenotype assessed as concentration required for >= 3 log10 CFU/ml reduction in viable bacteria in sodium phosphate buffer at pH 7.4 after 1.5 hrs by liquid microdilution assay; type: functional; procedure, shortened: as §2

In order of rising Activity:
1. H-IIGPVLGLVGSALGGLLKKI-NH2 [BOMBININ H2]  16 µM
2. H-LLPIVGNLLKSLL-NH2  48 µM

system: Enterococcus faecium; test: Bactericidal activity against Enterococcus faecium isolate 3 with AMP-CIP-CTX-ERY-GEN-LVX-SXT-TEC-VAN resistance phenotype assessed as concentration required for >= 3 log10 CFU/ml reduction in viable bacteria in sodium phosphate buffer at pH 7.4 after 1.5 hrs by liquid microdilution assay; type: functional; procedure, shortened: as §2

In order of falling Activity:
1. H-LLPIVGNLLKSLL-NH2  12 µM
2. H-IIGPVLGLVGSALGGLLKKI-NH2 [BOMBININ H2]  4 µM

system: Staphylococcus aureus; test: Bactericidal activity against Staphylococcus aureus isolate 1 with AMC-AMP-CIP-ERY-GEN-OXA-RIF resistance phenotype assessed as concentration required for >= 3 log10 CFU/ml reduction in viable bacteria in 20% heat-inactivated human serum after 1.5 hrs by liquid microdilution assay; type: functional; procedure, shortened: as §3

In order of rising Activity:
1. H-IIGPVLGLVGSALGGLLKKI-NH2 [BOMBININ H2]  64 µM
2. H-LLPIVGNLLKSLL-NH2  96 µM

system: Acinetobacter baumannii; test: Bactericidal activity against Acinetobacter baumannii isolate 3 with AMP-AMC-CFZ-CIP-IPM-SXT-TET-TOB resistance phenotype assessed as concentration required for >= 3 log10 CFU/ml reduction in viable bacteria in sodium phosphate buffer at pH 7.4 after 1.5 hrs by liquid microdilution assay; type: functional; procedure, shortened: as §2

In order of rising Activity:
1. H-LLPIVGNLLKSLL-NH2  6 µM
2. H-IIGPVLGLVGSALGGLLKKI-NH2 [BOMBININ H2]  8 µM

system: Pseudomonas aeruginosa; test: Antimicrobial activity against Pseudomonas aeruginosa isolate 1 with AMP-CFZ-CIP-CTX-CXM-GEN-LVX-SXT-TET resistance phenotype at twofold bactericidal concentration after 10 to 30 mins by time kill assay; type: functional, organism-based; procedure, shortened: as §1

In the case of “H-IIGPVLGLVGSALGGLLKKI-NH2 [BOMBININ H2]”, the Activity is reported as “Active”.
With H-LLPIVGNLLKSLL-NH2 the Activity was “Active”.

system: Enterococcus faecium; test: Bactericidal activity against Enterococcus faecium isolate 5 with AMP-AMC-CIP-CLI-ERY-GEN-KAN-LVX-SXT-TEC-VAN resistance phenotype assessed as concentration required for >= 3 log10 CFU/ml reduction in viable bacteria in sodium phosphate buffer at pH 7.4 after 1.5 hrs by liquid microdilution assay; type: functional; procedure, shortened: as §2

In order of rising Activity:
1. H-IIGPVLGLVGSALGGLLKKI-NH2 [BOMBININ H2]  8 µM
2. H-LLPIVGNLLKSLL-NH2  12 µM

system: Acinetobacter baumannii; test: Bactericidal activity against Acinetobacter baumannii isolate 2 with AMP-CFZ-CIP-LVX-PIP-SXT resistance phenotype assessed as concentration required for >= 3 log10 CFU/ml reduction in viable bacteria in sodium phosphate buffer at pH 7.4 after 1.5 hrs by liquid microdilution assay; type: functional; procedure, shortened: as §2

In order of rising Activity:
1. H-IIGPVLGLVGSALGGLLKKI-NH2 [BOMBININ H2]  4 µM
2. H-LLPIVGNLLKSLL-NH2  6 µM

system: Pseudomonas aeruginosa; test: Bactericidal activity against Pseudomonas aeruginosa isolate 1 with AMP-CFZ-CIP-CTX-CXM-GEN-LVX-SXT-TET resistance phenotype assessed as concentration required for >= 3 log10 CFU/ml reduction in viable bacteria in sodium phosphate buffer at pH 7.4 after 1.5 hrs by liquid microdilution assay; type: functional; procedure, shortened: as §2

In order of rising Activity:
1. H-IIGPVLGLVGSALGGLLKKI-NH2 [BOMBININ H2]  16 µM
2. H-LLPIVGNLLKSLL-NH2  48 µM

system: Enterococcus faecium; test: Antimicrobial activity against Enterococcus faecium isolate 3 with AMP-CIP-CTX-ERY-GEN-LVX-SXT-TEC-VAN resistance phenotype assessed as time to kill at bactericidal concentration; type: functional; procedure, shortened: as §1

In order of rising Time:
1. H-IIGPVLGLVGSALGGLLKKI-NH2 [BOMBININ H2]  5 min
2. H-LLPIVGNLLKSLL-NH2  5 min

system: Pseudomonas aeruginosa; test: Bactericidal activity against Pseudomonas aeruginosa isolate 3 with AMP-CFZ-CTX-CIP-GEN-IPM-LVX-SXT-TET-TOB resistance phenotype assessed as concentration required for >= 3 log10 CFU/ml reduction in viable bacteria in sodium phosphate buffer at pH 7.4 after 1.5 hrs by liquid microdilution assay; type: functional; procedure, shortened: as §2

In order of falling Activity:
1. H-LLPIVGNLLKSLL-NH2  48 µM
2. H-IIGPVLGLVGSALGGLLKKI-NH2 [BOMBININ H2]  8 µM

system: Enterococcus faecium; test: Antimicrobial activity against Enterococcus faecium isolate 3 with AMP-CIP-CTX-ERY-GEN-LVX-SXT-TEC-VAN resistance phenotype assessed as time to kill at twofold the bactericidal concentration; type: functional, organism-based; procedure, shortened: as §1

In the case of “H-IIGPVLGLVGSALGGLLKKI-NH2 [BOMBININ H2]”, the Activity is reported as “inactive”.
H-LLPIVGNLLKSLL-NH2 was tested, and the Activity was “inactive”.

system: Stenotrophomonas maltophilia; test: Bactericidal activity against Stenotrophomonas maltophilia isolate 2 with AMK-CIP-CTX-IPM-MEM-SAM-TZP resistance phenotype assessed as concentration required for >= 3 log10 CFU/ml reduction in viable bacteria in 20% heat-inactivated human serum after 1.5 hrs by liquid microdilution assay; type: functional; procedure, shortened: as §3

In order of rising Activity:
1. H-IIGPVLGLVGSALGGLLKKI-NH2 [BOMBININ H2]  128 µM
2. H-LLPIVGNLLKSLL-NH2  192 µM

system: Stenotrophomonas maltophilia; test: Antimicrobial activity against Stenotrophomonas maltophilia isolate 2 with AMK-CIP-CTX-IPM-MEM-SAM-TZP resistance phenotype assessed as assessed as time to kill at twofold bactericidal concentration; type: functional; procedure, shortened: as §1

In order of falling Time:
1. H-IIGPVLGLVGSALGGLLKKI-NH2 [BOMBININ H2]  2 min
2. H-LLPIVGNLLKSLL-NH2  2 min

system: Stenotrophomonas maltophilia; test: Bactericidal activity against Stenotrophomonas maltophilia isolate 2 with AMK-CIP-CTX-IPM-MEM-SAM-TZP resistance phenotype assessed as concentration required for >= 3 log10 CFU/ml reduction in viable bacteria in sodium phosphate buffer at pH 7.4 after 1.5 hrs by liquid microdilution assay; type: functional; procedure, shortened: as §2

In order of rising Activity:
1. H-LLPIVGNLLKSLL-NH2  3 µM
2. H-IIGPVLGLVGSALGGLLKKI-NH2 [BOMBININ H2]  4 µM

system: Stenotrophomonas maltophilia; test: Bactericidal activity against Stenotrophomonas maltophilia isolate 4 with AMK-CAZ-CIP-FEP-IPM-SAM-TZP resistance phenotype assessed as concentration required for >= 3 log10 CFU/ml reduction in viable bacteria in sodium phosphate buffer at pH 7.4 after 1.5 hrs by liquid microdilution assay; type: functional; procedure, shortened: as §2

In order of rising Activity:
1. H-IIGPVLGLVGSALGGLLKKI-NH2 [BOMBININ H2]  16 µM
2. H-LLPIVGNLLKSLL-NH2  48 µM
